Laboratory results taken from ChEMBL document CHEMBL1133118 (J Med Chem, 2000).

Key:
[1] = biological target: T1, Adenosine receptor A3 (Homo sapiens) (UniProt P0DMS8); assay: Percentage of blockade by 1 uM of the inhibition by 100 nM IB-MECA-inhibited cAMP accumulation in CHO cells expressing human adenosine A3 receptor.; assay type: functional, cell-based
T1 sequence (whole entry): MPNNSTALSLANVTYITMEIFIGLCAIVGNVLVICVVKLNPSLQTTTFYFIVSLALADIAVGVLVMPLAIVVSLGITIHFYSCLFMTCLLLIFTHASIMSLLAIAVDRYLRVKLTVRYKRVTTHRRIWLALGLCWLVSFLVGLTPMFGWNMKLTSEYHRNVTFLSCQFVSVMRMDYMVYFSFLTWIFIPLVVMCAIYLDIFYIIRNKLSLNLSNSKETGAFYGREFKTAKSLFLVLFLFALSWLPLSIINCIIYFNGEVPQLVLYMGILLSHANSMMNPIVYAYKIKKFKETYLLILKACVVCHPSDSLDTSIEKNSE
Summary of the method: (§1)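 CHO cells stably expressing human A3 receptor; membranes in 50 mM Tris HCl, 10 mM MgCl2, 1 mM EDTA pH 7.4 with 5 μM GTP, 0.5 mM […] and 2.0 IU/mL adenosine deaminase. Preincubated 10 min at 37 °C, then IB-MECA (100 nM) and/or antagonist with 1 mM ATP and 10 μM forskolin for 10 min. Boiled 2 min. cAMP read by [3H]cAMP competition with adrenal binding protein.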

Adenosine receptor A2b [2] = biological target: T2, Adenosine receptor A2b (Homo sapiens, UniProt P29275); assay: Displacement of [3H]DPCPX from Adenosine A2b receptor expressed in HEK-293 cells; range 40-69
T2 sequence (P29275 whole entry): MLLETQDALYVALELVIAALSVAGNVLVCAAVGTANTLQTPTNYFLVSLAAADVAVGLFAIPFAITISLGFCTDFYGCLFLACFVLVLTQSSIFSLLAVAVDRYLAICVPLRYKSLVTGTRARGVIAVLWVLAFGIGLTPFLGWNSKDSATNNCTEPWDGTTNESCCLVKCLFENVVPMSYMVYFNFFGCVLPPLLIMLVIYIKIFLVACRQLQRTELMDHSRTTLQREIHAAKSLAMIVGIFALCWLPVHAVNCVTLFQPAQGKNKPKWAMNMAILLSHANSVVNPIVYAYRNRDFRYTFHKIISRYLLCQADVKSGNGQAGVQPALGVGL

[3] = biological target: Adenosine receptors; A2b & A3 (Homo sapiens) (UniProt P29275+P0DMS8); assay: Ratio of binding affinity of human A2B receptor to that of human A3 receptor; assay type: protein assay
Summary of the method: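 Ki ratio, n=3-6, 6–8 concentrations. A2B in HEK-293 membranes (20 μg): 40 nM [3H]DPCPX, 50 mM Tris HCl, 10 mM MgCl2, 1 mM EDTA, 0.1 mM benzamidine pH 7.4, 2 IU/mL adenosine deaminase, 60 min at 25 °C, nonspecific with 100 μM NECA. A3 in CHO membranes (50 μg): 1 nM [3H]MRE3008-F20, 120 min at 4 °C.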

Adenosine receptor A1 [4] = biological target: T3, Adenosine receptor A1 (Homo sapiens, UniProt P30542); assay: Displacement of [3H]DPCPX from human adenosine A1 receptor expressed in CHO cells; range 11-17; assay type: cell-based
T3 sequence (P30542 whole entry): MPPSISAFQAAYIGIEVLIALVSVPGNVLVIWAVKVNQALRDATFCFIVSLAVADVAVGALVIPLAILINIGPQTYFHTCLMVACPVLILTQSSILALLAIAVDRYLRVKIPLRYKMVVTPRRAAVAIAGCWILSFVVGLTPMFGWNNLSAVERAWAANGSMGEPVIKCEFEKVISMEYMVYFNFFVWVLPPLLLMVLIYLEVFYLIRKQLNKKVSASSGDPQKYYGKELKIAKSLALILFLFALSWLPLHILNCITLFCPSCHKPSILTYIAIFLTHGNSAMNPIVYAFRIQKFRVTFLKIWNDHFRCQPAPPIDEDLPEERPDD

Adenosine receptor A3 [5] = biological target: T4, Adenosine receptor A3 (Homo sapiens, UniProt P0DMS8); assay: biochemical
T4 sequence (P0DMS8 whole entry): T1 sequence (whole entry)

Adenosine receptor A2a [6] = biological target: T5, Adenosine receptor A2a (Homo sapiens, UniProt P29274); assay: Displacement of [3H]-SCH- 58261 from human adenosine A2A receptor expressed in CHO cells; range 1.4-2.1; assay type: cell-based
Summary of the method: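 CHO membranes expressing human A2A receptor (50 μg protein) in 50 mM Tris HCl, 10 mM MgCl2, pH 7.4, competed against [3H]SCH 58261. At least 6–8 test concentrations were used, with 60 min incubation at 25 °C. Nonspecific binding defined by 50 μM NECA; n=3-6.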

[7] = biological target: Adenosine receptors; A1 & A3 (Homo sapiens) (UniProt P30542+P0DMS8); assay: Ratio of binding affinity of human A1 receptor to that of human A3 receptor; assay type: protein assay
Summary of the method: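 Ki ratio from displacement in CHO membranes, 6–8 concentrations, n=3-6, filtration counting. A1: 1 nM [3H]DPCPX, 50 μg protein, 120 min at 25 °C, nonspecific with 10 μM CHA. A3: 1 nM [3H]MRE3008-F20, 50 μg protein, Tris/10 mM MgCl2 pH 7.4, 120 min at 4 °C, nonspecific with 1 μM MRE3008-F20.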

Adenosine receptor A2a [8] = biological target: T5, Adenosine receptor A2a; assay: Displacement of [3H]-SCH- 58261 from human adenosine A2A receptor expressed in CHO cells; range 461-645; assay type: cell-based
Adenosine receptor A1 [9] = biological target: T3, Adenosine receptor A1; assay: Displacement of [3H]DPCPX from human adenosine A1 receptor expressed in CHO cells; range 632-1003; assay type: cell-based
Adenosine receptor A3 [10] = biological target: T4, Adenosine receptor A3; assay: Inhibition of cAMP accumulation in CHO cells expressing human adenosine A3 receptor; range 5.1-8.9; assay type: functional, cell-based; summary of the method: as §1
[11] = biological target: T1, Adenosine receptor A3 (Homo sapiens); assay: Percent reversal of 100 nM IB-MECA-inhibited cAMP accumulation in CHO cells expressing human adenosine A3 receptor at 1 uM; range 63-110; assay type: functional, cell-based; summary of the method: as §1
Adenosine receptor A3 [12] = biological target: T4, Adenosine receptor A3; assay: Displacement of [3H]MRE3008-F20 from human adenosine A3 receptor expressed in CHO cells; range 0.63-1.00; assay type: cell-based
Adenosine receptor A2b [13] = biological target: T2, Adenosine receptor A2b; assay: Displacement of [3H]DPCPX from Adenosine A2b receptor expressed in […]; range 1531-1920; assay type: cell-based
Adenosine receptor A2b [14] = biological target: T2, Adenosine receptor A2b; assay: Displacement of [3H]DPCPX from Adenosine A2b receptor expressed in […]; range 1637-2582; assay type: cell-based
Adenosine receptor A1 [15] = biological target: T3, Adenosine receptor A1; assay: Displacement of [3H]DPCPX from human adenosine A1 receptor expressed in CHO cells; range 365-550; assay type: cell-based
Adenosine receptor A3 [16] = biological target: T4, Adenosine receptor A3; assay: Inhibition of cAMP accumulation in CHO cells expressing human A3 adenosine receptor; assay type: functional, cell-based
Adenosine receptor A3 [17] = biological target: T4, Adenosine receptor A3; assay: Displacement of [3H]MRE3008-F20 from human adenosine A3 receptor expressed in CHO cells; range 0.08-0.27; assay type: cell-based
[18] = biological target: T1, Adenosine receptor A3 (Homo sapiens); conditions: CHO, 1 uM
Adenosine receptor A2a [19] = biological target: T5, Adenosine receptor A2a; assay: Displacement of [3H]-SCH- 58261 from human adenosine A2A receptor expressed in CHO cells; range 484-558; assay type: cell-based
Summary of the method: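 Membranes from CHO cells stably expressing human A2A receptor, grown in DMEM/F12 without nucleosides, resuspended in 50 mM Tris HCl, 10 mM MgCl2, pH 7.4; 50 μg protein/assay. Competition with [3H]SCH 58261 at 6–8 or more compound concentrations, 60 min at 25 °C; nonspecific binding with 50 μM NECA. Filtration on GF/B filters, scintillation counting; n=3-6.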

Adenosine receptor A2b [20] = biological target: T2, Adenosine receptor A2b; assay: Displacement of [3H]DPCPX from Adenosine A2b receptor expressed in […]; range 332-369; assay type: cell-based
Adenosine receptor A2a [21] = biological target: T5, Adenosine receptor A2a; assay: Displacement of [3H]-SCH- 58261 from human adenosine A2A receptor expressed in CHO cells; range 1.90-3.37; assay type: cell-based
Adenosine receptor A3 [22] = biological target: T4, Adenosine receptor A3; assay: biochemical; remark: listed apart in the source
Adenosine receptor A2b [23] = biological target: T2, Adenosine receptor A2b; assay: Displacement of [3H]DPCPX from Adenosine A2b receptor expressed in CHO cells; range 35-45; assay type: cell-based; conditions: in the assay text read “HEK-293 cells” for “CHO cells”
Summary of the method: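 Human recombinant A2B receptor was expressed in HEK-293 cell membranes (20 μg protein). Incubated with 40 nM [3H]DPCPX in 50 mM Tris HCl, 10 mM MgCl2, 1 mM EDTA, 0.1 mM benzamidine, pH 7.4, with 2 IU/mL adenosine deaminase, at least 6–8 test concentrations, 60 min, 25 °C. Nonspecific binding was taken with 100 μM NECA; n=3-6.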

T5 sequence (P29274 whole entry): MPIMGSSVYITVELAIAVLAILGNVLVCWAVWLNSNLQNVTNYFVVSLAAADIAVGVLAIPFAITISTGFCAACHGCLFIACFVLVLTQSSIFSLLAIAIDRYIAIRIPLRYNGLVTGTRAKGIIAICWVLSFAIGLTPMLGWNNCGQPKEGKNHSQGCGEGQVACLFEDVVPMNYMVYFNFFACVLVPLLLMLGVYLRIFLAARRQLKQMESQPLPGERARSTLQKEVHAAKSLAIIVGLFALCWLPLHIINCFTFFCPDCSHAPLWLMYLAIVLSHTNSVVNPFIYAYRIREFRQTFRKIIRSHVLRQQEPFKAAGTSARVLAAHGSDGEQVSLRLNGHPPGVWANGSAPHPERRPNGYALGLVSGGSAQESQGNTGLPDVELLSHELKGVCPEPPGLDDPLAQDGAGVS

Compound CCCCn1cc2c(nc(N)n3nc(-c4ccco4)nc23)n1 has an inhibition [1] of 15%, a Ki (Adenosine receptor A2b [2]) of 53 nM and a Ratio [3] of 0.09. It also gave a Ki (Adenosine receptor A1 [4]) of 14 nM, a Ki (Adenosine receptor A3 [5]) of 600 nM and a Ki (Adenosine receptor A2a [6]) of 1.6 nM. It also gave a Ratio [7] of 0.02.
Compound COc1ccc(NC(=O)Nc2nc3nn(C(C)(C)C)cc3c3nc(-c4ccco4)nn23)cc1 has a Ki (Adenosine receptor A2a [8]) of 545 nM, a Ratio [3] of 2140 and a Ki (Adenosine receptor A1 [9]) of 796 nM. For the same compound, the Ratio [7] was 995, the IC50 (Adenosine receptor A3 [10]) was 6.8 nM and the inhibition [11] was 84%. The Ki (Adenosine receptor A3 [12]) was 0.8 nM and the Ki (Adenosine receptor A2b [13]) was 1720 nM.
CCCn1cc2c(nc(NC(=O)Nc3ccc(OC)cc3)n3nc(-c4ccco4)nc23)n1 was tested, and the Ki (Adenosine receptor A2b [14]) was 2060 nM.
With COc1ccc(NC(=O)Nc2nc3n[nH]cc3c3nc(-c4ccco4)nn23)cc1 the Ki (Adenosine receptor A1 [15]) was 448 nM, the Ratio [3] was 2500 and the IC50 (Adenosine receptor A3 [16]) was 1.8 nM. The Ki (Adenosine receptor A3 [17]) was 0.14 nM, the inhibition [18] was 98% and the Ratio [7] was 3200. It also gave a Ki (Adenosine receptor A2a [19]) of 520 nM and a Ki (Adenosine receptor A2b [20]) of 350 nM.
For CCCn1cc2c(nc(N)n3nc(-c4ccco4)nc23)n1, the inhibition [1] was 23%, the Ratio [3] was 0.095 and the Ki (Adenosine receptor A2a [21]) was 2.51 nM. The Ratio [7] was 0.024, the Ki (Adenosine receptor A3 [22]) was 408 nM and the Ki (Adenosine receptor A2b [23]) was 39 nM.
